From ChEMBL document CHEMBL3259664, “Optimization of an imidazopyridazine series of inhibitors of Plasmodium falciparum calcium-dependent protein kinase 1 (PfCDPK1)” (J Med Chem, 2014) come the findings set out here.

Series [1] can be described thus: Lipophilicity, log D of the compound. It is filed as physicochemical. The following applies: octanol/water.
Series [2] can be described thus: Metabolic stability in human liver microsomes assessed as compound remaining measured at […]. The series is classed as ADME. As to conditions: read-out: Stability.
The nature of series [3]: Metabolic stability in mouse liver microsomes assessed as compound remaining measured at 30 mins. It is filed as ADME. The following applies: read-out: Stability.
Series [4] has as its system Rattus norvegicus. Briefly: Volume of distribution in rat at […], iv and 21 mg/kg, po. It is filed as ADME, organism-based. As to conditions: in vivo.
A short description of series [5]: Oral bioavailability in rat at 21 mg/kg. The series is classed as ADME, organism-based. As to conditions: in vivo.
Series [6] has as its system Rattus norvegicus. Put plainly: Half life in rat at […], iv. The series is classed as ADME, organism-based. More on the design: dose 4.5 mg/kg, route intravenous. As to conditions: in vivo.
Series [7] can be described thus: Total plasma concentration in NMRI mouse infected with Plasmodium berghei ANKA at 50 mg/kg, po qd administered on day 1 to 3 post infection measured at 1 hr post last dose. The series is classed as ADME, organism-based. Further details: dose 50 mg/kg, route oral. The gist of the method: (§1)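 4-day Peters test in groups of 3 mice infected iv on day 0. Oral dosing was 50 mg/kg once daily at 4, 24, 48 and 72 h post-infection. The monohydrochloride salt was dissolved in 30:70 EtOH/Tween-80 and diluted 10-fold with water. Blood was sampled for total plasma compound levels.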

Series [8] in a line: Total plasma concentration in NMRI mouse infected with Plasmodium berghei ANKA at 50 mg/kg, po qd administered on day 1 to 3 post infection measured at 4 hrs post last dose. It is filed as ADME, organism-based. Further details: dose 50 mg/kg, route oral. The gist of the method: as §1

Consider `Fc1cccnc1Nc1ncc(-c2cnc3ccc(NCCN4CCCC4)nn23)cn1`, for which the logD in series [1] is reported as 1.5.
Compound `Cc1ccc(Nc2ncc(-c3cnc4ccc(N[C@H]5CC[C@H](N)CC5)nn34)cn2)nc1` had a logD in series [1] of 1.1. The remaining in series [2] worked out at 92%. In addition, the remaining at 0.5 h in series [3] amounted to 100%.
As for `CN1CCC(Cc2ccc3ncc(-c4cnc(Nc5ncccc5F)nc4)n3n2)CC1`, the logD in series [1] was 1.3.
As for `N[C@H]1CC[C@H](Nc2ccc3ncc(-c4cnc(Nc5ccccn5)nc4)n3n2)CC1`, in series [1], the logD is listed as 1.1. In addition, in series [2], the remaining was found to be 99%. Moreover, the remaining at 0.5 h in series [3] was found to be 93%.
In the case of `CN1CCC(Nc2ccc3ncc(-c4cnc(Nc5ncccc5F)nc4)n3n2)C1` (racemic), in series [1], the logD was determined as 1.5.
On the same count and under the same terms, next, `CN1CCN(c2ccc3ncc(-c4cnc(Nc5ncccc5F)nc4)n3n2)CC1`: 2.2.
For `CN1CCC(Nc2ccc3ncc(-c4ccc(Nc5ncc(Cl)cc5F)cc4)n3n2)CC1`, in series [1], the logD was 3.7. The remaining in series [2] was 86%. Further, in series [3], the remaining at 0.5 h amounted to 61%.
The corresponding values for `N[C@H]1CC[C@H](Nc2ccc3ncc(-c4cnc(Nc5ccccc5)nc4)n3n2)CC1` are 1.6, 89% and 92%.
On to `Fc1cccnc1Nc1ccc(-c2cnc3ccc(N[C@H]4CC[C@H](N5CCCC5)CC4)nn23)cc1`, for which the pH-dependent lipophilicity (logD) in series [1] is reported as 3.3. The remaining in series [2] was 60%. The remaining at 0.5 h in series [3] was 82%.
Compound `CN1CCC(Oc2ccc3ncc(-c4cnc(Nc5ncccc5F)nc4)n3n2)CC1` registered a logD in series [1] of 1.5.
The compound `N[C@H]1CC[C@H](Nc2ccc3ncc(-c4cnc(Nc5ncc(C(F)(F)F)cc5F)nc4)n3n2)CC1` gave a logD in series [1] of 1.6. Further, the remaining in series [2] was determined as 69%. For the same compound, the remaining at 0.5 h in series [3] was determined as 93%.
`CN1CCC(Nc2ccc3ncc(-c4ccc(Nc5ncccc5F)cc4)n3n2)CC1.Cl` displayed a Vd in the series on Rattus norvegicus [4] of 8 L/kg. This compound gave a bioavailability in series [5] of 70%. Further, in the series on Rattus norvegicus [6], the t1/2 was 4 h.
Turning to `Cc1ccc2ncc(-c3cnc(Nc4ncccc4F)nc3)n2n1`, in series [1], the log distribution coefficient (logD) amounted to 2.5.
In turn, `CN1CCC(Nc2ccc3ncc(-c4ccc(Nc5ccc(C(F)(F)F)cn5)cc4)n3n2)CC1` came in with a logD in series [1] of 3.7. The remaining in series [2] worked out at 81%. Moreover, the remaining at 0.5 h in series [3] worked out at 85%.
The compound `CN1CCC(Nc2ccc3ncc(-c4cnc(Nc5ncccc5F)nc4)n3n2)CC1` had a logD in series [1] of 1.4. Besides, the remaining in series [2] is 98%. In addition, the remaining at 0.5 h in series [3] came to 85%.
For `N[C@H]1CC[C@H](Nc2ccc3ncc(-c4ccc(Nc5ncc(F)cc5F)cc4)n3n2)CC1`, in that order: 2, 68% and 87%.
For the compound `Fc1cccnc1Nc1ncc(-c2cnc3ccc(NC4CCNC4)nn23)cn1` (racemic), the logD in series [1] turned out to be 0.4.
`N[C@H]1CC[C@H](Nc2ccc3ncc(-c4cnc(Nc5ncccc5F)nc4)n3n2)CC1`: the logD in series [1] is 0.2. Further, the remaining in series [2] amounted to 93%. The remaining at 0.5 h in series [3] was 85%.
`N[C@H]1CC[C@H](Nc2ccc3ncc(-c4ccc(Nc5ncc(Cl)cc5F)cc4)n3n2)CC1` registered a logD in series [1] of 3.1. Further, the remaining in series [2] turned out to be 77%. Moreover, in series [3], the remaining at 0.5 h turned out to be 57%.
The corresponding values for `CN1CCC(Nc2ccc3ncc(-c4ccc(Nc5ncc(F)cc5F)cc4)n3n2)CC1` are 3.7, 78% and 58%.
The corresponding values for `CN1CCC(Nc2ccc3ncc(-c4ccc(Nc5cccc(C(F)(F)F)n5)cc4)n3n2)CC1` are 3.4, 80% and 73%.
`CN1CCN(CCNc2ccc3ncc(-c4cnc(Nc5ncccc5F)nc4)n3n2)CC1`: in series [1], the logD turned out to be 1.6.
On the same count and under the same terms, the same measure for `Fc1cccnc1Nc1ncc(-c2cnc3ccc(N4CCNCC4)nn23)cn1`: 0.7.
In the case of `Cc1ccc(F)c(Nc2ccc(-c3cnc4ccc(N[C@H]5CC[C@H](N)CC5)nn34)cc2)n1`, the logD in series [1] is 2.2. The remaining in series [2] came out at 83%. Further, in series [3], the remaining at 0.5 h was 90%.
Take `Fc1cccnc1Nc1ncc(-c2cnc3ccc(NCCN4CCOCC4)nn23)cn1`: the logD in series [1] came out at 2.9.
The same measure, in the same setting: next, `Fc1cccnc1Nc1ncc(-c2cnc3ccc(N[C@H]4CC[C@H](N5CCCC5)CC4)nn23)cn1`: 1.9.
In series [1], `Fc1cccnc1Nc1ncc(-c2cnc3ccc(N[C@H]4CC[C@H](N5CCOCC5)CC4)nn23)cn1` showed a logD of 3.2.
The same measure, in the same setting: next, `CN1CCC(Oc2ccc3ncc(-c4cnc(Nc5ncccc5F)nc4)n3n2)C1` (racemic): 1.5.
For `CN1CCC(Nc2ccc3ncc(-c4ccc(Nc5ncccc5F)cc4)n3n2)CC1`, in series [1], the logD turned out to be 3.2. Also, the concentration at 1 h in series [7] amounted to 1660 ng/mL. In addition, the concentration at 4 h in series [8] was determined as 1460 ng/mL. The remaining in series [2] was determined as 80%. The remaining at 0.5 h in series [3] came out at 47%.
`N[C@H]1CC[C@H](Nc2ccc3ncc(-c4cnc(NCc5ccccn5)nc4)n3n2)CC1`: the logD in series [1] is reported as 0.4. Besides, the remaining in series [2] was determined as 95%. Further, the remaining at 0.5 h in series [3] was 95%.
`Cc1ccc(F)c(Nc2ccc(-c3cnc4ccc(NC5CCN(C)CC5)nn34)cc2)n1` displayed a logD in series [1] of 3.5. The remaining in series [2] worked out at 77%. Besides, the remaining at 0.5 h in series [3] is 52%.
Turning to `Fc1cccnc1Nc1ccc(-c2cnc3ccc(N[C@H]4CC[C@H](N5CCCC5)CC4)nn23)cn1`, in series [1], the log distribution coefficient (logD) is reported as 2.8. In series [2], the remaining came to 71%. In series [3], the remaining at 0.5 h stood at 88%.
For `CN1CCC(Nc2ccc3ncc(-c4ccc(Nc5ncccc5F)nc4)n3n2)CC1`, in that order: 3.1, 77% and 57%.
